In data set [1] the target is Glutamate NMDA receptor. Put plainly: Inhibition of NMDA receptor in NMDA-stimulated rat cerebellar granule neurons assessed as measuring intracellular calcium concentration in presence of glycine by Fura2-AM dye based fluorescence assay. It is filed as cell-based. The note with it: cerebellar granule neurone.
Data set [2] is described as follows: in vitro. The settings on record: PAMPA. Background: The PAMPA barrier holds no transporters, so it reflects passive diffusion.
Data set [3] deals with Mus musculus. Put plainly: Upregulation of PSD in hippocampus of 5XFAD transgenic AD mouse model at 5 mg/kg, po by Western blot analysis. Type of data set: functional, organism-based. The method, boiled down: (§1)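 5XFAD mice treated at 5 mg/kg/day for 4 weeks, n = 3–4 per group. Western blot quantifies GluN2A, PSD95, calbindin, p-Fyn/Fyn, p-GluN2B(Tyr1472)/GluN2B, and nuclear versus cytosolic p-CREB ratio. Values normalised to WT as 100%.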
(A western blot detects proteins with antibodies after separation by electrophoresis.)

Data set [4] relates to Mus musculus. The experiment in a line: Recovery of cognitive function in 5XFAD transgenic AD mouse model assessed as long term memory by measuring increase in discrimination index at 5 mg/kg/day, po for 4 weeks measured after 5 days of habituation by novel object recognition test. Type of data set: functional, organism-based. The settings on record: time 33.0 day. The method, boiled down:
(§2)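 5XFAD mice, 6 months old, treated at 5 mg/kg/day for 4 weeks; n = 8–11 per group, with WT controls. Novel object recognition test: discrimination index from exploration time of novel versus familiar object, tested at 2 h (short-term) and 24 h (long-term).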

The target in data set [5] is T1, Glutamate NMDA receptor; Grin1/Grin2a (Rattus norvegicus) (UniProt P35439+Q00959). Put plainly: Inhibition of eGFP-tagged rat GluN1/GluN2A transfected in human tsA201 cells assessed as blockade of glycine/NMDA-induced current at 10 uM treated for 40 secs measured at +60 mV holding potential applied for 5 secs by whole-cell patch-clamp method relative to control. Type of data set: cell-based. The note with it: time 45.0 sec. Summed up: (§3)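 tsA201 cells transfected with rat GluN1, rat GluN2A and eGFP (0.5:1:1); dl-APV 200 μM added at transfection. Whole-cell recording at rt, held at −60 mV. Agonist is 100 μM NMDA + 10 μM glycine; blocker at 10 μM applied by piezo until steady state. A 5 s jump to +60 mV is made during block and again after blocker washout. Block is computed from steady-state current ratios, and recovery as current after removal over current before application.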
(In patch-clamp work, channel activity is measured electrically.)

Data set [6] deals with T1, Glutamate NMDA receptor; Grin1/Grin2a (Rattus norvegicus). Put plainly: Inhibition of eGFP-tagged rat GluN1/GluN2A transfected in human tsA201 cells assessed as blockade of glycine/NMDA-induced current at 10 uM treated for 40 secs measured at -60 mV holding potential after returning from +60 mV application for 5 secs by whole-cell patch-clamp method relative to control. It is filed as cell-based. The settings on record: time 45.0 sec.

In data set [7] the test system is Mus musculus. Put plainly: Recovery of cognitive function in 5XFAD transgenic AD mouse model assessed as short term memory by measuring increased discrimination index at 5 mg/kg/day, po for 4 weeks measured after 4 days of habituation by novel object recognition test. Type of data set: functional, organism-based. The settings on record: time 32.0 day. Summed up:
as §2

Data set [8] has as its system Mus musculus. Put plainly: Upregulation of phosphorylated-GluN2B levels at Tyr1472 residue in hippocampus of 5XFAD transgenic AD mouse model at 5 mg/kg, po by Western blot analysis. Type of data set: functional, organism-based. Summed up: as §1
The target of data set [9] is T1, Glutamate NMDA receptor; Grin1/Grin2a (Rattus norvegicus). The experiment in a line: Inhibition of eGFP-tagged rat GluN1/GluN2A transfected in human tsA201 cells assessed as weighted time constant for blockade of glycine/NMDA-induced current at 10 uM at 1 sec by whole-cell patch-clamp method. It is filed as cell-based.
Data set [10] has as its system Mus musculus. Put plainly: Upregulation of calbindin D-28K levels in hippocampus of 5XFAD transgenic AD mouse model at 5 mg/kg, po by Western blot analysis. Type of data set: functional, organism-based. Summed up:
as §1

In data set [11] the test system is Caenorhabditis elegans. The experiment in a line: Effect on locomotory activity in transgenic Caenorhabditis elegans CL2006 model of paralysis assessed as reduction in defective locomotion by measuring motor index at 0.1 to 10 uM by motor behaviour assay. Type of data set: functional, organism-based. The note with it: dose 0.1-10 µM. Summed up:
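C. elegans CL2006 (constitutive human Aβ1–42), synchronised by hypochlorite and hatched as L1. Compounds in DMSO diluted into water, 1% DMSO final; tested at 0.1–10 μM. Treatment in liquid culture, 25–30 L1 worms per well with inactivated OP50, 4 days at 20 °C. Defective locomotion scored as motor index; N2 is the reference strain.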

In data set [12] the target is T1, Glutamate NMDA receptor; Grin1/Grin2a (Rattus norvegicus). Put plainly: Inhibition of eGFP-tagged rat GluN1/GluN2A transfected in human tsA201 cells assessed as weighted time constant for recovery of glycine/NMDA-induced current at 10 uM treated for 40 secs followed by application of +60 mV holding potential for 5 secs measured after 40 secs of compound removal by whole-cell patch-clamp method. Type of data set: cell-based. The note with it: time 85.0 sec.

Data set [13] shares this target. Put plainly: Inhibition of eGFP-tagged rat GluN1/GluN2A transfected in human tsA201 cells assessed as recovery of glycine/NMDA-induced current at 10 uM treated for 40 secs followed by application of +60 mV holding potential for 5 secs measured after 40 secs of compound removal by whole-cell patch-clamp method relative to control. Type of data set: cell-based. The settings on record: time 85.0 sec. Summed up:
as §3

Data set [14] relates to Mus musculus. The experiment in a line: Upregulation of phosphorylated-Fyn levels in hippocampus of 5XFAD transgenic AD mouse model at 5 mg/kg, po by Western blot analysis. It is filed as functional, organism-based. The method, boiled down:
as §1

Data set [15] deals with Caenorhabditis elegans. The experiment in a line: Neuroprotective activity against transgenic Caenorhabditis elegans CL2355 assessed as A-beta aggregration-induced reversal of disrupted chemotaxis behaviour by measuring chemotaxis index at […] treated for 72 hrs followed by compound washout and odorant addition for 1 hr. It is filed as functional, organism-based. The settings on record: dose 1.5 µM.

For data set [16], the target named is Glutamate NMDA receptor; Grin1/Grin2a (Rattus norvegicus, UniProt P35439+Q00959). Put plainly: Inhibition of eGFP-tagged rat GluN1-1a/GluN2A transfected in human tsA201 cells assessed as inhibition glutamate-induced current measured at -65 mV holding potential applied for 10 secs by whole-cell patch-clamp method. It is filed as cell-based.

These results are taken from ChEMBL document CHEMBL5154888 (Eur J Med Chem, 2022).

The source made the active and inactive calls. The rule behind the calls is not given here.

The IC50 is the point on the concentration scale where inhibition reaches its midpoint. A word on the Papp: it is the rate of passage across a membrane or cell layer, normalised by area and donor concentration. Read a high Papp as fast passage. One may read the inhibition as the relative decrease from the control value, in per cent.

With `COc1cc2c(cc1OC)C1CC3(C)CC2CC(N)(C1)C3`, the IC50 in data set [1] was 517 µM.

Take `CN(C)C12CC3CC(C)(CC(C1)c1cc([N+](=O)[O-])ccc13)C2` (centres undefined): in data set [1], the half-inhibitory concentration (IC50) came to 309 µM.

Take `CCn1cc(C(=O)O)c(=O)c2cc(F)c(N3CCNC(C)C3)c(F)c21` (centres undefined) [LOMEFLOXACIN]: the Papp in [2] is 0.86 ×10⁻⁶ cm/s.

Turning to `CC12CC3CC(N)(CC(C1)c1cc([N+](=O)[O-])ccc13)C2` (centres undefined), the IC50 in data set [1] was found to be 164 µM.

In the case of `CC(=O)c1ccc2c(c1)C1CC3(C)CC2CC(N)(C1)C3` (centres undefined), the IC50 in [1] came to 323 µM.

Consider `CC12CC3CC(C)(C1)CC(N)(C3)C2`, for which the outcome in [3], in data set [4], in data set [7], in data set [8], in [10] and in data set [11] was Active. For the same compound, the result in data set [14] and in [15] was Active. Besides, the inhibition in [5] was -3.9%; in data set [6], 86.2%; in [13], 93.6%. The inhibition entry in data set [9] was “Active”. Besides, in data set [12], the TIME was determined as 0.00178 h.

On to `CNC1(c2ccccc2Cl)CCCCC1=O` (centres undefined) [KETAMINE], for which the IC50 in data set [16] is 1000 nM.
